{
  "source": "ChEMBL document CHEMBL4622923",
  "about": "“Discovery of 4-Phenylpiperidine-2-Carboxamide Analogues as Serotonin 5-HT2C Receptor-Positive Allosteric Modulators with Enhanced Drug-like Properties” (J Med Chem, 2020)",
  "key": {"[1]": {"target": "Sodium-dependent serotonin transporter (Homo sapiens) (UniProt P31645)", "sequence (P31645 whole entry, looked up)": "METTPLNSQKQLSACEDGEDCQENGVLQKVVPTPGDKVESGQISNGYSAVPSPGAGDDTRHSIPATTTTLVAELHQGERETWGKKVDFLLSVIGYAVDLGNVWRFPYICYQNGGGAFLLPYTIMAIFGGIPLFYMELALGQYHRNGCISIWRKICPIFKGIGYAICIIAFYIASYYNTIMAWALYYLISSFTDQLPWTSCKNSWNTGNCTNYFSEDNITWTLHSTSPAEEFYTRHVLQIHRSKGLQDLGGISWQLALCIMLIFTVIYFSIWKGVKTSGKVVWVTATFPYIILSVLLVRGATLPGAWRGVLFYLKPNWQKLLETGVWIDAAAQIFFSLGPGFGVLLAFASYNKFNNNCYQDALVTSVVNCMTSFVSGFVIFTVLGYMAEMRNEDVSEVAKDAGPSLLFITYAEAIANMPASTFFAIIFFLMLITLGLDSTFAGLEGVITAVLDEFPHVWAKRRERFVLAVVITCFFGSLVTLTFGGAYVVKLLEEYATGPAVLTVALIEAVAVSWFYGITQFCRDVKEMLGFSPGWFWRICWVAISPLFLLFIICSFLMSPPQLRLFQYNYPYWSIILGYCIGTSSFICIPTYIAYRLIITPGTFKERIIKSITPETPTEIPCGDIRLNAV", "test": "Displacement of [3H]-citalopram from human SERT stably expressed in HEK cell membranes at 10 uM incubated for 90 mins under dark condition by scintillation counting analysis relative to control"}, "[2]": {"target": "D(1B) dopamine receptor (Homo sapiens) (UniProt P21918)", "sequence (P21918 whole entry)": "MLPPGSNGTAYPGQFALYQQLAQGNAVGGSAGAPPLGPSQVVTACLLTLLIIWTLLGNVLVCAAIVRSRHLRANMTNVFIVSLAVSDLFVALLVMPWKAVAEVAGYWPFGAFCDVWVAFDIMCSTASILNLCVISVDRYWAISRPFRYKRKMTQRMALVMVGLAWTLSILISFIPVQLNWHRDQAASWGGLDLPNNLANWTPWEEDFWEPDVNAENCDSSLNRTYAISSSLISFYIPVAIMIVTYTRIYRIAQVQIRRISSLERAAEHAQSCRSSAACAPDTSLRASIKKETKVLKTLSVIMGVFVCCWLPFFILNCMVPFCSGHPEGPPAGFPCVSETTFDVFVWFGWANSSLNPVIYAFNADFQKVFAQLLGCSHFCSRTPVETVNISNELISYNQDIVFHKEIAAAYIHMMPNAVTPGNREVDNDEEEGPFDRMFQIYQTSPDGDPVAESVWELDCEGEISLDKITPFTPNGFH", "test": "Displacement of [3H]-SCH23390 from human dopamine D5 receptor expressed in HEKT cell membranes at 10 uM incubated for 90 mins under dark condition by scintillation counting analysis relative to control"}, "[3]": {"target": "D(3) dopamine receptor (Homo sapiens) (UniProt P35462)", "sequence (P35462 whole entry)": "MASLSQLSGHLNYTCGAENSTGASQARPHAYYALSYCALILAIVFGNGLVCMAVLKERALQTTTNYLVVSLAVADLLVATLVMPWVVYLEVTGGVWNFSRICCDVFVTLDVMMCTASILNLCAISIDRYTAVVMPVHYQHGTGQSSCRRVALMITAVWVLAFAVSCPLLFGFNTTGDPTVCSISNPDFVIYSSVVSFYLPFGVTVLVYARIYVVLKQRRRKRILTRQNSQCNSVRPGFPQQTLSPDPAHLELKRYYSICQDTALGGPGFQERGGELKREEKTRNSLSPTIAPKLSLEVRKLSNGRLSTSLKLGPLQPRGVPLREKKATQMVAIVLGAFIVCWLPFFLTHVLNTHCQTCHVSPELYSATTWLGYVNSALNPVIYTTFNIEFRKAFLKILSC", "test": "Displacement of [3H]-N-methylspiperone from dopamine D3 receptor (unknown origin) at 10 uM incubated for 90 mins under dark condition by scintillation counting analysis relative to control"}, "[4]": {"target": "D(2) dopamine receptor (Homo sapiens) (UniProt P14416)", "sequence (P14416 whole entry)": "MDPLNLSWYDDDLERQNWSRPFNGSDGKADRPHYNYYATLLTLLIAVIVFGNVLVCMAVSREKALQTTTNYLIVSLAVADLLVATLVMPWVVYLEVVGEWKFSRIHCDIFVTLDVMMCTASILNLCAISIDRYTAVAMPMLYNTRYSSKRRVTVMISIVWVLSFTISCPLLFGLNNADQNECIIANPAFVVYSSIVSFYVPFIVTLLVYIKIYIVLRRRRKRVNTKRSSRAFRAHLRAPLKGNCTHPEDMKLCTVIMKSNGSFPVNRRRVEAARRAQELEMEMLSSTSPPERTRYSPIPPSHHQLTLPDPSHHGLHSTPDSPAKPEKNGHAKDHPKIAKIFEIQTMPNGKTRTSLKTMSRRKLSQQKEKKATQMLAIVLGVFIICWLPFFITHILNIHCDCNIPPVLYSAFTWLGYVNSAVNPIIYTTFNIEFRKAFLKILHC", "test": "Displacement of [3H]-N-methylspiperone from human dopamine D2 receptor at 10 uM incubated for 90 mins under dark condition by scintillation counting analysis relative to control"}, "5-HT2A receptor [5]": {"target": "T1, 5-HT2A receptor (Homo sapiens, UniProt P28223)", "T1 sequence (P28223 whole entry)": "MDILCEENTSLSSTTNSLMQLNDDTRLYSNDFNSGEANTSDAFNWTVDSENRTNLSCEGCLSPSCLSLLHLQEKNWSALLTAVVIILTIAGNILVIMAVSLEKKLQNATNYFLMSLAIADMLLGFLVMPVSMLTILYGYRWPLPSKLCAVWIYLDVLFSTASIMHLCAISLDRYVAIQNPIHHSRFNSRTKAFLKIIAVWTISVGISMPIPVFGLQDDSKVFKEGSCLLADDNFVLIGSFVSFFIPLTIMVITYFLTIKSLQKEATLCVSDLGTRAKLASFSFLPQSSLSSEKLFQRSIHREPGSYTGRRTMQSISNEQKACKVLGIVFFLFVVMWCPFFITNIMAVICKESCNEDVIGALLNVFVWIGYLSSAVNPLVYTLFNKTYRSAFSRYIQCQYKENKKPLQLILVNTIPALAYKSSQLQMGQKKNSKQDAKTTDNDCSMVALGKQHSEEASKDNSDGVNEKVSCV", "test": "Displacement of [3H]-ketanserin from 5HT2A (unknown origin) at 10 uM incubated for 90 mins under dark condition by scintillation counting analysis relative to control", "settings": "probe [3H]-ketanserin"}, "[6]": {"target": "Alpha-2B adrenergic receptor (Homo sapiens) (UniProt P18089)", "sequence (P18089 whole entry)": "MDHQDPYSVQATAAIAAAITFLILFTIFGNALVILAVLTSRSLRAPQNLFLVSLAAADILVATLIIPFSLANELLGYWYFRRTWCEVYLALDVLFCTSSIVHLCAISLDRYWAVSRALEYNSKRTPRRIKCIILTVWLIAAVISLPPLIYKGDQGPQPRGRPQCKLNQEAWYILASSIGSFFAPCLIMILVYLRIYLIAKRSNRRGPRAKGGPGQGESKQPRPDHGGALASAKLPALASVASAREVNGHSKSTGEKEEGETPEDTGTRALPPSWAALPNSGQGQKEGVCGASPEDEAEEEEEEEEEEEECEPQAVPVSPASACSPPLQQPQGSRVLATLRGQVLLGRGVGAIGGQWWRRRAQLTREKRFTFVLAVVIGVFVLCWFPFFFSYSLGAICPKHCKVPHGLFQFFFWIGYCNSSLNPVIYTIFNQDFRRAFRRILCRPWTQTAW", "test": "Displacement of [3H]-rauwolscine from human adrenergic alpha2B receptor transiently expressed in HEKT cell membranes at 10 uM incubated for 90 mins under dark condition by scintillation counting analysis relative to control"}, "[7]": {"target": "Alpha-2C adrenergic receptor (Homo sapiens) (UniProt P18825)", "sequence (P18825 whole entry)": "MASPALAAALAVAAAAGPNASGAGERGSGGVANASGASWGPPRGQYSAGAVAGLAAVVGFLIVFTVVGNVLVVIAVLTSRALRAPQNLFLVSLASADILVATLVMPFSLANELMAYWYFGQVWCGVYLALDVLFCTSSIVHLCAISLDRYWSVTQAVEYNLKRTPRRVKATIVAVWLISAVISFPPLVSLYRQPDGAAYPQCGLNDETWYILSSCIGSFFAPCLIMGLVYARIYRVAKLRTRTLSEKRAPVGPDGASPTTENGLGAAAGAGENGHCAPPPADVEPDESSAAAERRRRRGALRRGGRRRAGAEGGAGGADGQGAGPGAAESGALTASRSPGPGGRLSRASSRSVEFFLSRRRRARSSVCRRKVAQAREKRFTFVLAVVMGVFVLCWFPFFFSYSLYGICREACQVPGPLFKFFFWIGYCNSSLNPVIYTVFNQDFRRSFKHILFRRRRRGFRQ", "test": "Displacement of [3H]-rauwolscine from human adrenergic alpha2C receptor stably expressed in MDCK cell membranes at 10 uM incubated for 90 mins under dark condition by scintillation counting analysis relative to control"}, "[8]": {"target": "Beta-1 adrenergic receptor (Homo sapiens) (UniProt P08588)", "test": "Displacement of [125I]-pindolol from human beta1 adrenergic receptor expressed in CHO FLp-In cell membranes at 10 uM incubated for 90 mins under dark condition by scintillation counting analysis relative to control"}, "[9]": {"target": "Delta-type opioid receptor (Homo sapiens) (UniProt P41143)", "sequence (P41143 whole entry)": "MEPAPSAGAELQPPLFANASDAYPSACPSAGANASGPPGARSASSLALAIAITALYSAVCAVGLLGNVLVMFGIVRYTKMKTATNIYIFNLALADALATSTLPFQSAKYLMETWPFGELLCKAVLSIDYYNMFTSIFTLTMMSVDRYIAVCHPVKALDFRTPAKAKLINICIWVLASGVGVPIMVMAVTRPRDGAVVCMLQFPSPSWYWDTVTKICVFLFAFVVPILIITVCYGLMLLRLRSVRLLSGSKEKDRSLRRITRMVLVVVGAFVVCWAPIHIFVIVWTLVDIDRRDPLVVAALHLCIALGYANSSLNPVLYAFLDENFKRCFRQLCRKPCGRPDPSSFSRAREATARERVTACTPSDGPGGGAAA", "test": "Displacement of [3H]-DADLE from human delta opioid receptor stably expressed in HEK cell membranes at 10 uM incubated for 90 mins under dark condition by scintillation counting analysis relative to control"}, "[10]": {"target": "Sodium-dependent noradrenaline transporter (Homo sapiens, UniProt P23975)", "test": "Displacement of [3H]-nisoxetine from human NET stably expressed in HEK cell membranes incubated for 90 mins under dark condition by scintillation counting analysis", "how_it_was_run": "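Radioligand competition isotherms for human NET; IC50 from non-linear regression, converted to Ki via the Cheng-Prusoff equation; Ki averaged over repeated experiments.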"}, "CYP3A4": {"target": "CYP3A4 (Homo sapiens, UniProt P08684)", "sequence (P08684 whole entry, canonical isoform)": "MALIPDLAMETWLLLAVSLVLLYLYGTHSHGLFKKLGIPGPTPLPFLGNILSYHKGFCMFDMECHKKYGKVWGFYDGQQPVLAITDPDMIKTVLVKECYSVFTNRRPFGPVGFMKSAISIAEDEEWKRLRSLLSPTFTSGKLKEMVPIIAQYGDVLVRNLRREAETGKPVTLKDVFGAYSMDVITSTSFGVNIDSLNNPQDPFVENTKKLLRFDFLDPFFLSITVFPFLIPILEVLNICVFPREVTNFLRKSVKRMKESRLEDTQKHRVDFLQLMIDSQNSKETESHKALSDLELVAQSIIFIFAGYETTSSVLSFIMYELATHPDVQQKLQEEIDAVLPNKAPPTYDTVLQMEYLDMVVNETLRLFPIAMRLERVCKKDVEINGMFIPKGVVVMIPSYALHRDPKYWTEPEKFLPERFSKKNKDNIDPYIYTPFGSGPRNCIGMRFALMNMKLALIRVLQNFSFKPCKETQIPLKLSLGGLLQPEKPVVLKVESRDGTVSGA", "test": "Inhibition of CYP3A4 (unknown origin) at 10 uM relative to control", "assay_type": "ADME", "how_it_was_run": "(§1)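 Each CYP isoform inhibition assay run with test compound at 10 µM; reported as percent inhibition.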"}, "CYP2C19": {"target": "CYP2C19 (Homo sapiens, UniProt P33261)", "sequence (P33261 whole entry)": "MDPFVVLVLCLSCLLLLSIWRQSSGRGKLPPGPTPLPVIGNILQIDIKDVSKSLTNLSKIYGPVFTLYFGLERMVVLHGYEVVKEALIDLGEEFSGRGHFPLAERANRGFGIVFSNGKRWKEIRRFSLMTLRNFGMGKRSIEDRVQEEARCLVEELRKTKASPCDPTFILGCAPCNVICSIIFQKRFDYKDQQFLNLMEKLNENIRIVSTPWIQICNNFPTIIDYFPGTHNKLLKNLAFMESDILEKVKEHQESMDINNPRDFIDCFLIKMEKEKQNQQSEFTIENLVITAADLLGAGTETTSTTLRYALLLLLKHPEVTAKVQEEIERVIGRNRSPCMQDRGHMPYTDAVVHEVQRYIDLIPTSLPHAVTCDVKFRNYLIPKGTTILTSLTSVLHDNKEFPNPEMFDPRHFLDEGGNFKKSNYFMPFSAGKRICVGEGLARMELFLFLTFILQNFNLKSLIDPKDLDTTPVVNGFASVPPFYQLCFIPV", "test": "Inhibition of CYP2C19 (unknown origin) at 10 uM relative to control", "assay_type": "ADME", "how_it_was_run": "as §1"}, "[11]": {"test": "Apparent permeability across apical to basolateral side in MDCK-MDR1 cells", "assay_type": "ADME, cell-based, Canis lupus familiaris", "settings": "dog"}, "[12]": {"test": "Half life in Sprague-Dawley rat at 20 mg/kg, po", "assay_type": "ADME, organism-based", "settings": "in vivo", "how_it_was_run": "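Male Sprague-Dawley rats (200–250 g, n = 3/group) dosed orally at 20 mg/kg in 10% DMSO:90% HP-β-CD. Retro-orbital blood sampled at 0.25, 0.5, 1, 2, 4, 8 and 24 h post-dose; plasma analysed externally. Noncompartmental analysis: λ from least-squares terminal log-linear slope, t1/2 = 0.693/λ; mean ± SEM.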"}, "[13]": {"test": "Clearance in Sprague-Dawley rat at 20 mg/kg, po", "assay_type": "ADME, organism-based", "settings": "in vivo", "how_it_was_run": "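Male Sprague-Dawley rats (200–250 g, n = 3/group) dosed po at 20 mg/kg in 10% DMSO:90% HP-β-CD. Retro-orbital blood taken from 0.25 to 24 h. Noncompartmental analysis; mean ± SEM.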"}, "[14]": {"test": "Cmax in Sprague-Dawley rat at 10 mg/kg, iv", "assay_type": "ADME, organism-based", "parameters": "dose 10 mg/kg, route intravenous", "settings": "in vivo", "how_it_was_run": "(§2)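 Male Sprague-Dawley rats, 200–250 g, n = 3/group, randomly assigned; dosed 10 mg/kg iv or 20 mg/kg po in 10% DMSO:90% HP-β-CD. Retro-orbital blood sampled predose and 0.08 (iv only), 0.25, 0.5, 1, 2, 4, 8, 24 h. Noncompartmental analysis; Cmax read directly from plasma concentration–time plot; mean ± SEM.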"}, "[15]": {"test": "AUC (0 to infinity) in Sprague-Dawley rat at 20 mg/kg, po", "assay_type": "ADME, organism-based", "parameters": "dose 20 mg/kg, time infinity, route oral", "settings": "in vivo"}, "[16]": {"test": "Oral bioavailability in Sprague-Dawley rat at 20 mg/kg", "assay_type": "ADME, organism-based", "settings": "in vivo", "how_it_was_run": "as §2"}, "[17]": {"test": "Ratio of drug level in brain to plasma in Sprague-Dawley rat at 10 mg/kg, iv after 0.25 hrs", "assay_type": "ADME, organism-based", "how_it_was_run": "(§3)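 Male Sprague-Dawley rats, n = 3/group, given 10 mg/kg iv in 10% DMSO:90% HP-β-CD. Brain and plasma collected at 0.25 and 1 h after dosing. Brain concentration (ng/g) divided by plasma concentration (ng/mL); mean ± SEM.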"}, "[18]": {"test": "Ratio of drug level in brain to plasma in Sprague-Dawley rat at 10 mg/kg, iv after 1 hr", "assay_type": "ADME, organism-based", "how_it_was_run": "as §3"}, "5-HT2A receptor [19]": {"target": "T1, 5-HT2A receptor", "test": "Positive allosteric modulation of human 5HT2AR expressed in CHO cells assessed as increase in 5-HT induced intracellular calcium release at 1 nM preincubated for 15 mins followed by 5-HT addition and measured at 1 secs interval for 360 secs by calcium 4 dye based FLIPR assay relative to 5-HT", "assay_type": "cell-based", "settings": "CHO cells expressing human 5HT2AR", "how_it_was_run": "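CHO cells stably expressing human 5-HT2AR, serum-starved 3 h, then loaded with Calcium 4 dye plus 2.5 mM probenecid in HBSS (no Ca/Mg, pH 7.4) for 60 min at 37°C and 15 min at room temperature. Test compound added 15 min before 5-HT (10 pM-10 μM). FLIPR fluorescence read every 1 s for 360 s after 5-HT. Emax from 4-parameter fit, normalized to 5-HT maximum.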"}, "Rattus norvegicus [20]": {"test_system": "Rattus norvegicus", "test": "In vivo agonist activity at 5HT2CR in Sprague-Dawley rat assessed as increase in number of rat choosing drug associated lever at 0.5 to 5 mg/kg, ip treated 30 mins prior to test by drug discrimination test", "assay_type": "organism-based", "settings": "0.5 h", "how_it_was_run": "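Male Sprague-Dawley rats (n = 13), water-restricted, trained to discriminate WAY163909 (0.75 mg/kg ip, 15 min pretreatment) from saline in a two-lever FR20 water-reinforced task. Test compound given ip at 0.5, 1.0, 2.0 and 5.0 mg/kg, 30 min before a 15 min test. Read-out is the percentage of rats selecting the WAY163909 lever; response rate is also recorded.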"}, "Rattus norvegicus [21]": {"test_system": "Rattus norvegicus", "test": "Potentiation of WAY163909-induced neurobiological activity in Sprague-Dawley rat assessed as increase in number of rat choosing WAY163909 associated lever at 2 mg/kg, ip treated 15 mins prior to WAY163909 addition and measured after 15 mins by drug discrimination test (reference value: 53%)", "assay_type": "functional"}},
  "data": [
    {"smiles": "O=C(NC[C@H](O)CO)[C@@H]1C[C@H](c2ccccc2)CCN1", "note": "(mixture of isomers)", "values": [
      {"measurement": "inhibition", "setting": "[1]", "result": 47.5, "unit": "%"},
      {"measurement": "inhibition", "setting": "[2]", "result": 9.4, "unit": "%"},
      {"measurement": "inhibition", "setting": "[3]", "result": 19.4, "unit": "%"},
      {"measurement": "inhibition", "setting": "[4]", "result": 7.5, "unit": "%"},
      {"measurement": "inhibition at 1.5 h, 10 µM", "setting": "5-HT2A receptor [5]", "result": -4.3, "unit": "%"},
      {"measurement": "inhibition", "setting": "[6]", "result": 14.5, "unit": "%"},
      {"measurement": "inhibition", "setting": "[7]", "result": -1.8, "unit": "%"},
      {"measurement": "inhibition", "setting": "[8]", "result": -7.7, "unit": "%"},
      {"measurement": "inhibition", "setting": "[9]", "result": -6.1, "unit": "%"},
      {"measurement": "Ki", "setting": "[10]", "result": 2.5, "unit": "µM"},
      {"measurement": "inhibition at 10 µM", "setting": "CYP3A4", "result": 0, "unit": "%"},
      {"measurement": "inhibition at 10 µM", "setting": "CYP2C19", "result": 0, "unit": "%"},
      {"measurement": "Papp", "setting": "[11]", "result": 0.4, "unit": "nm/s"},
      {"measurement": "t1/2", "setting": "[12]", "result": 4.4, "unit": "h"},
      {"measurement": "CL/F", "setting": "[13]", "result": 10.9, "unit": "L/h/kg"},
      {"measurement": "Cmax", "setting": "[14]", "result": 2.4086, "unit": "µg/mL"},
      {"measurement": "AUC", "setting": "[15]", "result": 2.2447, "unit": "µg·h/mL"},
      {"measurement": "F", "setting": "[16]", "result": 36.3, "unit": "%"},
      {"measurement": "BPR", "setting": "[17]", "result": 0.07},
      {"measurement": "BPR", "setting": "[18]", "result": 0.11},
      {"measurement": "Emax at 0.1 h, 0.001 µM", "setting": "5-HT2A receptor [19]", "result": 103, "unit": "%"},
      {"measurement": "Activity", "setting": "Rattus norvegicus [20]", "result": "Non-Toxic"},
      {"measurement": "Activity", "setting": "Rattus norvegicus [21]", "result": 92, "unit": "%"}
    ]}
  ]
}
